Assay results as given in ChEMBL document CHEMBL1268910, “Assessment of structurally diverse philanthotoxin analogues for inhibitory activity on ionotropic glutamate receptor subtypes: discovery of nanomolar, nonselective, and use-dependent antagonists” (J Med Chem, 2010).
Active and inactive are the calls of the source. No cut-off for these calls is given here.

How the values were obtained:
[1] = molecular target: T1, Glutamate NMDA receptor; GRIN1/GRIN2A (Homo sapiens, UniProt Q05586+Q12879); test: Antagonist activity at NR1-1a/NR2A receptor expressed in Xenopus laevis oocytes assessed as inhibition of glutamate/glycine-induced current at -60mV holding potential by two-electrode voltage-clamp electrophysiology; type: functional, cell-based, Oocyte
Method in brief: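 Two-electrode voltage clamp at -60 mV holding potential on Xenopus oocytes expressing homomeric GluA1i or heteromeric GluN1/2A. Antagonist was co-applied with agonist: 100 μM glutamate for GluA1i, and 100 μM glutamate plus 100 μM glycine for GluN1/2A. IC50 came from concentration-inhibition curves of normalized currents (n = 3). The error term is given as the % difference between the IC50 and antilog(logIC50 + SEM).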

[2] = Selectivity ratio of IC50 for NR1-1a/NR2A receptor to IC50 for GluR1
[3] = molecular target: T1, Glutamate NMDA receptor; GRIN1/GRIN2A; test: Antagonist activity at NR1-1a/NR2A receptor expressed in Xenopus laevis oocytes assessed as inhibition of glutamate/glycine-induced current at -40mV holding potential by two-electrode voltage-clamp electrophysiology; type: functional, cell-based; conditions: Oocyte
Method in brief: (§1)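 Holding-potential dependence was measured in oocytes expressing GluA1i or GluN1/2A at -40, -60 and -80 mV by two-electrode voltage clamp. One fixed toxin concentration, chosen from the -60 mV concentration-response data, was co-applied with 100 μM glutamate (GluA1i) or with glutamate plus glycine at 100 μM each (GluN1/2A). The read-out was the reduction in receptor current.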

[4] = molecular target: T1, Glutamate NMDA receptor; GRIN1/GRIN2A; test: Antagonist activity at NR1-1a/NR2A receptor expressed in Xenopus laevis oocytes assessed as inhibition of glutamate/glycine-induced current at -80mV holding potential by two-electrode voltage-clamp electrophysiology; type: functional, cell-based; conditions: Oocyte; method in brief: as §1
[5] = system: Glutamate receptor ionotropic, AMPA 1 (GluA1i); test: Antagonist activity at GluR1 expressed in Xenopus laevis oocytes assessed as inhibition of glutamate-induced current at -40mV holding potential by two-electrode voltage-clamp electrophysiology; conditions: Oocyte
[6] = system: Glutamate receptor ionotropic, AMPA 1 (GluA1i); test: Antagonist activity at GluR1 expressed in Xenopus laevis oocytes assessed as inhibition of glutamate-induced current at -80mV holding potential by two-electrode voltage-clamp electrophysiology; conditions: Oocyte
[7] = system: Glutamate receptor ionotropic, AMPA 1 (GluA1i); test: Antagonist activity at GluR1 expressed in Xenopus laevis oocytes assessed as inhibition of glutamate-induced current at 0.1 uM at -60mV holding potential by two-electrode voltage-clamp electrophysiology; conditions: Oocyte
[8] = molecular target: T1, Glutamate NMDA receptor; GRIN1/GRIN2A; test: Antagonist activity at NR1-1a/NR2A receptor expressed in Xenopus laevis oocytes assessed as inhibition of glutamate/glycine-induced current at 0.1 uM at -60mV holding potential by two-electrode voltage-clamp electrophysiology; type: functional, cell-based; conditions: Oocyte
Method in brief: (§2)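 Single-concentration screen at 0.1 and 10 μM by two-electrode voltage clamp (-60 mV) in Xenopus oocytes. Toxin was co-applied with 100 μM glutamate (GluA1i) or with 100 μM glutamate plus 100 μM glycine (GluN1/2A). Percent inhibition was taken from the decrease in agonist-evoked current.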

[9] = molecular target: T1, Glutamate NMDA receptor; GRIN1/GRIN2A; test: Antagonist activity at NR1-1a/NR2A receptor expressed in Xenopus laevis oocytes assessed as inhibition of glutamate/glycine-induced current at 10 uM at -60mV holding potential by two-electrode voltage-clamp electrophysiology; type: functional, cell-based; conditions: Oocyte; method in brief: as §2

Row | Compound | IC50 [1] [nM] | Ratio IC50 [2] | inhibition [3] | inhibition [4] | inhibition [5] | inhibition [6] | inhibition [7] [%] | inhibition [8] [%] | inhibition [9] [%]
1 | NCCCNCCCCNCCCNC(=O)[C@H](CC1CCCCC1)NC(=O)C1CCCCC1 | 656 | 31 | Active | Active | Active | Active | 35 |  | 
2 | NCCCNCCCCNCCCNC(=O)[C@H](CCCNC(=O)Cc1ccccc1)NC(=O)C1CCCCC1 | 1030 |  |  |  |  |  | 35 |  | 
3 | NCCCNCCCCNCCCNC(=O)[C@H](CC1CCCCC1)NC(=O)Cc1cccc2ccccc12 | 47 | 1 | Active | Active | Active | Active | 35 | 63 | 92
4 | NCCCNCCCCNCCCNC(=O)[C@H](CNC(=O)Cc1ccccc1)NC(=O)C1CCCCC1 | 2810 |  |  |  |  |  | 35 |  | 
5 | NCCCNCCCCNCCCNC(=O)[C@H](CC1CCCCC1)NC(=O)C1CC1 | 2570 |  | Active | Active |  |  |  |  | 
6 | NCCCNCCCCNCCCNC(=O)[C@H](CC1CCCCC1)NC(=O)CC12CC3CC(CC(C3)C1)C2 | 794 | 8 | Active | Active | Active | Active | 35 |  | 
7 | CCCC(=O)N[C@@H](Cc1ccc(O)cc1)C(=O)NCCCNCCCCNCCCN [PHILANTHOTOXIN 343] | 2740 |  | Active | Active |  |  |  | 9 | 61
8 | NCCCNCCCCNCCCNC(=O)[C@H](CC1CCCCC1)NC(=O)c1ccc(-c2ccccc2)cc1 | 1450 | 17 | Active | Active | Active | Active | 35 |  | 
9 | CCCC(=O)N[C@@H](CC1CCCCC1)C(=O)NCCCNCCCCNCCCN | 4380 | 137 | Active | Active | Active | Active | 35 |  | 
